Bioassay records: PubChem BioAssay, several laboratories
SENP1 FRET inh = inhibitors of human SENP1 SUMO protease catalytic domain. recombinant SENP1 catalytic domain, CyPet-SUMO1-YPet FRET cleavage. inhibition, % at 10 µM. 360,000 compounds, 0.21% hits. AID 624204;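 active = inhibition at least 30% at 10 µM, raw YFP signal under a set limit, fluorescence ratio 0.5 to 1.5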
Target sequence (Q9P0U3 419-644 limits assumed): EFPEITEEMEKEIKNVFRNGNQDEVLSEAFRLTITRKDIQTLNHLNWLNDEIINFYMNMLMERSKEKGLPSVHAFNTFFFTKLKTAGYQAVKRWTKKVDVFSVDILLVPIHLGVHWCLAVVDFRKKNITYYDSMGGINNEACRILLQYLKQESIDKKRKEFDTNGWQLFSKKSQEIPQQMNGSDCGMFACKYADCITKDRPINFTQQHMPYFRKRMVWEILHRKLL
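Assay system – human recombinant His6-tagged SENP1 catalytic domain enzyme · Input – SENP1 enzyme, 20 pM final · Buffer or medium – Tris pH 8 buffer plus EDTA, NaCl, BME, BSA, NP40, catalase · Schedule – 50 min reaction at room temperature · Technique – FRET read of cyan and yellow fluorescence · Control set – no-enzyme wells low, DMSO-plus-enzyme wells high control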
ATG4B inhibitor = ATG4B (human) cysteine protease inhibition; Q9Y4P1; ATG4B cleavage of LC3-PLA2, NBD-HPC fluorescence, 1 h; inhibition, % at 8.33 µM; 340,000 compounds, 0.51% hits; AID 504462
TPT1 inh = inhibitors of Candida albicans tRNA 2'-phosphotransferase TPT1. inhibition, % at 5 µM. AID 1962. recombinant caTPT1, FP RNA substrate dephosphorylation. 300,000 compounds, 0.81% hits;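 active = inhibition above the mean of all tested compounds plus 3 SD, set per screening campaign, cut at about 24% in these data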
HNF4A DNA FP = change in binding of human HNF4 alpha to DNA; P41235; HNF4a-FITC DNA binding, fluorescence polarization, 1 h; activity change, % at 10 µM; 360,000 compounds, 0.3% hits; AID 1224865; in the data active = activity change above about 30%, passing the limit was not always enough
CSN deneddyl inh = CSN deneddylation inhibition; Purified CSN, SCF-Nedd8-OG deneddylation, fluorescence polarization; inhibition, % at 12.5 µM; 360,000 compounds, 0.38% hits; AID 651999;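 active = pattern-corrected inhibition above about 35%, with an unprinted fluorescence ratio check between 0.5 and 1.5, limit read from the data, passing the limit was not always enough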
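Assay system: purified human Csn5 enzyme expressed in HEK293T cells; measure: % inhibition; also added: SCFSkp2-Nedd8OG substrate at 10 nM final; technique: fluorescence polarization; times: reaction 90 min, room temperature; medium: Tris buffer pH 7.5, NaCl, DTT, Tween-20, trehalose, ovalbumin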
Rpn11 block = inhibitors of human proteasome Rpn11. O00487. human 26S proteasome, Ub4-pepOG fluorescence polarization; 20S core pre-blocked with epoxomicin. inhibition, % at 20 µM. 360,000 compounds, 0.59% hits;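 active = inhibition at 20 µM, scaled to each plate's controls, above about 33%, limit read from the data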
Rpn11 inh conf = Rpn11 inhibition confirmation, single concentration | inhibition, % at 20 µM | shares compounds with Rpn11 block | purified human 26S proteasome, Ub4-pepOG fluorescence polarization; proteasome pretreated with epoxomicin | AID 602318 | 1,900 compounds, 29% hits
MMP-2 inh = MMP-2 (human) inhibition counter-screen | inhibition, % at 20 µM | 1,900 compounds, 4% hits | recombinant MMP-2, FRET peptide cleavage fluorescence | shares compounds with Rpn11 block;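 note: human MMP-2 activated beforehand with APMA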
Thrombin FP = blocks bovine thrombin, flagging nonselective RPN11 hits; shares compounds with Rpn11 block; bovine thrombin cleavage of Ub4-pepOG, fluorescence polarization; inhibition, % at 20 µM; 1,900 compounds, 13% hits;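 active = mean inhibition at least 40% at 20 µM, or signal 3 deviations below plate average, so some actives read negative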
A number is an active result; – = inactive; · = no result given; + = active, no number. Sampled rows, rich in hits. Any-hit rate of the full collection: about 2%. Cut-off read from the data, not from the text of the source, unless noted: active = inhibition above about 40%; inactive = the rest.

SMILES	SENP1 FRET inh	ATG4B inhibitor	TPT1 inh	HNF4A DNA FP	CSN deneddyl inh	Rpn11 block	Rpn11 inh conf	MMP-2 inh	Thrombin FP
O=c1c2c(nc3cc(-c4ccccc4Cl)[nH]n13)CCS2	–	–	–	–	80.9	56.3	–	–	–
N#Cc1cc(C(=O)c2cc(Br)ccc2O)cn(Cc2ccccc2)c1=O	–	–	–	–	–	49.7	–	–	–
N#Cc1ccc(-c2ccc(OCC(=O)NCC(=O)Nc3ccc(F)c(F)c3F)cc2)cc1	–	–	–	–	–	144	97	–	–
CC(=O)C1=C(C)NC(SCC(=O)c2ccc(F)cc2)=C(C#N)C1c1ccco1 (stereo not given)	–	–	–	–	–	–	·	·	·
N#CC1=C(N)Oc2cc(O)c(Cl)cc2C1c1cccnc1 (stereo not given)	–	–	·	–	–	56.9	–	–	–
Cc1ccc(S(=O)(=O)Nc2ccccc2N2CCCCC2)cc1	–	–	·	–	–	–	·	·	·
COc1ccc(S(=O)(=O)N2CCCC(C(=O)NCc3ccncc3)C2)cc1 (stereo not given)	–	–	–	–	–	+	–	–	–
Cc1ccc(S(=O)(=O)N2C[C@H]3C(=O)C[C@@H](c4ccccc4F)N(S(=O)(=O)c4ccc(C)cc4)[C@H]3C[C@H]2c2cccc3ccccc23)cc1	–	·	·	–	–	–	·	·	·
CCCN(C(=O)Cc1csc(-c2ccccc2)n1)C1CCS(=O)(=O)C1 (stereo not given)	–	–	·	–	–	–	·	·	·
O=C(Nc1ccc(S(=O)(=O)Nc2ccccc2)cc1)C1COc2ccccc2O1 (stereo not given)	–	–	–	–	–	62.5	–	–	–
CC1(C)SC2c3ccccc3C(=O)N2C1C(=O)O (stereo not given)	–	–	·	–	–	–	·	·	·
O=C(O)c1ccc(NC(=S)Nc2ccccc2)cc1	–	–	–	–	–	34	–	–	–
O=C(NCc1ccccc1)c1cccc2c1C(=O)c1ccc(/C=C/c3ccccc3)cc1S2(=O)=O	–	–	·	–	–	–	·	·	·
Cc1cn(CC(=O)N(C)Cc2ccco2)c(=O)[nH]c1=O	–	·	·	–	–	–	·	·	·
CNC(=O)CSc1nc2ccccc2c(=O)n1CCc1ccccc1	–	–	–	–	–	–	·	·	·
C=CCn1cnc2c(c1=O)c1nc3ccccc3nc1n2/N=C/c1cccc(OC)c1OC	–	–	–	–	59	192	–	–	–
CCc1ccc(C(C)NC(=O)c2cccs2)cc1 (stereo not given)	–	–	–	–	–	–	·	·	·
CC(=O)COc1ccc2c(-c3ccccc3)cc(=O)oc2c1C	–	–	–	–	–	–	·	·	·
COc1ccc(C2C(C#N)=C(N)Oc3cc(O)ccc32)cc1Cl (stereo not given)	–	–	–	–	–	58.9	–	–	–
Cc1ccc(OCc2ccc(C(=O)Nc3ccc(C(N)=O)cc3)o2)c([N+](=O)[O-])c1	–	–	–	–	–	134.5	–	–	–
COCCNc1ccc(N2C(=O)CCCC2=O)cc1[N+](=O)[O-]	–	–	–	–	–	–	·	·	·
COc1ccc(N2CCN(Cc3nc4scc(-c5cccs5)c4c(=O)[nH]3)CC2)cc1	–	–	–	–	–	58	–	–	–
CCOc1ccc2nc(SCC(=O)NCc3ccco3)sc2c1	–	–	–	–	–	44	–	–	–
O=C(CCCN1C(=O)/C(=C\c2cccs2)SC1=S)NNC(=O)c1cccnc1	–	–	–	–	–	166	–	–	–
CN(CCC#N)C(=O)COC(=O)c1c2c(nc3ccccc13)/C(=C/c1ccco1)CC2	–	–	–	–	–	71	45	–	–
COc1ccc(C(=O)Nc2ccc(C(=O)Nc3cccnc3)cc2)cc1	–	–	–	–	–	106	–	–	–
